One assay addresses T1, Tpx WT/inhibitor complex (Trypanosoma brucei brucei, UniProt O77404).
T1 sequence (O77404 with tags, fused parts or gaps): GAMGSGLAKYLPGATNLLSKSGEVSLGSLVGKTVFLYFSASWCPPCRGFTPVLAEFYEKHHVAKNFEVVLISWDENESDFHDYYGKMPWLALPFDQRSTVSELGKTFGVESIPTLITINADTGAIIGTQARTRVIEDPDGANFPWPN
The assay is described as follows: SEC-MALS of Tpx/inhibitor complexes. Particulars: SEC-MALS at 100 μM protein concentration. Format: binding, T. brucei. An outline of the steps:
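Covalent complexes were formed as for ITC (TCEP-reduced Tpx, 3-fold excess inhibitor, 30 min, 25 °C) and SEC-purified. 100 µM complex was run on Superdex 75 10/300 in 25 mM NaPi pH 7.5, 150 mM NaCl at 0.5 ml/min, room temperature. Molar mass came from multi-angle light scattering plus refractive index detection, using a Zimm model.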
For orientation: In gel filtration, larger molecules generally elute earlier.

For assay [1], the system named is T. brucei brucei 449 (strain: Lister 427, bloodstream form). In words: Trypanosome cell survival assay. Format: cell-based. Particulars: Trypanosoma brucei, 24 h, read-out: EC50 (24 h).

Experimental findings from paper PMC12324215 (bioRxiv, 2025) are described below.

The term EC50 denotes the concentration that produces a half-maximal response. With `O=c1[nH]c(CCl)nc2scc(-c3ccc(C(F)(F)F)cc3)c12` [CtFT, 2-(Chloromethyl)-5-(4-(trifluoromethyl)phenyl)thieno[2,3-d]pyrimidin-4(3H)-one], on Tpx WT/inhibitor complex, the “oligomeric state of Tpx/inhibitor complex” value is given as “remained monomeric”. Further, in assay [1], the EC50 came to 2.2 ± 0.6 µM. For the compound `O=c1[nH]c(CCl)nc2scc(-c3ccccc3)c12` [CPT, 2-(Chloromethyl)-5-phenylthieno[2,3-d]pyrimidin-4(3H)-one], the EC50 in assay [1] stood at 0.6 ± 0.3 µM.
